# Test results published in ChEMBL document CHEMBL1149712, “Pyrrolidine-carboxamides and oxadiazoles as potent hNK1 antagonists” (Bioorg Med Chem Lett, 2007).
# pIC50: −log10 of the molar value.
# How the values were obtained:
# Substance-P receptor [1] = target: T1, Substance-P receptor (Homo sapiens, UniProt P25103); experiment: Displacement of [125I]SP from human NK1 receptor expressed in CHO cells; assay type: cell-based
# Cytochrome P450 2D6 = Cytochrome P450 2D6 (Homo sapiens, UniProt P10635); experiment: Inhibition of human CYP2D6; assay type: ADME
# Chain of Cytochrome P450 2D6 (P10635 whole entry): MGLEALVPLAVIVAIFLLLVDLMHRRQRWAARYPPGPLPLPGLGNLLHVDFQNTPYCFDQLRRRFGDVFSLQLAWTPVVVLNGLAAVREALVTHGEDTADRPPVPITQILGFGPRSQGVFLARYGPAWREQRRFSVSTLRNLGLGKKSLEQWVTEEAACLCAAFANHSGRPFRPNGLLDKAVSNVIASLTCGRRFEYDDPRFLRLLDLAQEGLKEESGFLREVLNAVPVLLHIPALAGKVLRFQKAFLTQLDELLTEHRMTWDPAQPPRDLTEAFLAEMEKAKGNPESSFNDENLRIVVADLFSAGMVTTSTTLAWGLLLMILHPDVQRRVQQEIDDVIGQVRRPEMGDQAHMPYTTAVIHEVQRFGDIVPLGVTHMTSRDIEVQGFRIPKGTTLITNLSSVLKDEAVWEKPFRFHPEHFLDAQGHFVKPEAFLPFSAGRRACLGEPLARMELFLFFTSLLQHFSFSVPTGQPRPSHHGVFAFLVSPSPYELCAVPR
# Cytochrome P450 3A4 = Cytochrome P450 3A4 (Homo sapiens, UniProt P08684); experiment: Inhibition of human CYP3A4; assay type: ADME
# Chain of Cytochrome P450 3A4 (P08684 whole entry): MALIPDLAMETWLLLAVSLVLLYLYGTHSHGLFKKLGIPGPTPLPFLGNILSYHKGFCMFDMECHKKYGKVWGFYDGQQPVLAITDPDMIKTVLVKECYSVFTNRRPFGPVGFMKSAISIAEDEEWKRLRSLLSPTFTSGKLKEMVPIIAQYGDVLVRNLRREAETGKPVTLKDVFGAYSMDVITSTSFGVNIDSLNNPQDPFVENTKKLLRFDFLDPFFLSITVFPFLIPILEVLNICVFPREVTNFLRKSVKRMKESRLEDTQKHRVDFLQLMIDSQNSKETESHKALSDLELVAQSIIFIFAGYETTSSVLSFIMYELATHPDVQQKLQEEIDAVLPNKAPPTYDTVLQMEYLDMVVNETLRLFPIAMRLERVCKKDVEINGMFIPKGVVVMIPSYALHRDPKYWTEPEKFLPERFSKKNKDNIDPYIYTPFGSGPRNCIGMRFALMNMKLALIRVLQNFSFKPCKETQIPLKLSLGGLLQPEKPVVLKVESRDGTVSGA
# Substance-P receptor [2] = target: T1, Substance-P receptor; experiment: Displacement of [125I]SP from human NK1 receptor expressed in CHO cells in presence of 50% human serum; assay type: cell-based
# Gerbil, jird [3] = experiment: Inhibition of agonist-induced foot tapping in iv dosed gerbil; assay type: functional; conditions: Meriones
# In short: (§1)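 Gerbils received the test compound by iv infusion, followed by a central (icv) injection of an NK1 agonist at a set time after infusion (0, 4 or 24 h). The agonist-induced foot-tapping response was monitored for blockade. Results are reported as % inhibition at a single dose (mpk) or as ED50.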
# Cytochrome P450 2C9 = Cytochrome P450 2C9 (Homo sapiens, UniProt P11712); experiment: Inhibition of human CYP2C9; assay type: ADME
# Chain of Cytochrome P450 2C9 (P11712 whole entry): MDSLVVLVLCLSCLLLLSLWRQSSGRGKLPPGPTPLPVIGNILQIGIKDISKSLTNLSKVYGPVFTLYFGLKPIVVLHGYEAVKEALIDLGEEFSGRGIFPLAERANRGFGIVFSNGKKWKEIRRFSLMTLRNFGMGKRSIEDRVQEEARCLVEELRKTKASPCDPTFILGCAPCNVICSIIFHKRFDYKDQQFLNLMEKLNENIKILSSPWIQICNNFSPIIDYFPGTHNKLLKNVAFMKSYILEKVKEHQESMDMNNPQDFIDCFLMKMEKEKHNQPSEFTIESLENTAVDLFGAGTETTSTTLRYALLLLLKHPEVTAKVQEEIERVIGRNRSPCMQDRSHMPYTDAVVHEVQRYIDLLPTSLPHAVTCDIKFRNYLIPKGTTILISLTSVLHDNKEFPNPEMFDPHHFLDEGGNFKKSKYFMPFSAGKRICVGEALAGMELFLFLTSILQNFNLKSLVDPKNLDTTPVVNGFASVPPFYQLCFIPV
# Gerbil, jird [4] = experiment: Inhibition of agonist-induced foot tapping in iv dosed gerbil after 24 hrs; assay type: functional; conditions: Meriones; in short: as §1
# Gerbil, jird [5] = experiment: Inhibition of agonist-induced foot tapping in gerbil at 2 mpk, iv after 24 hrs; assay type: functional; conditions: Meriones, 4 h, in the assay text read “after 4 hrs” for “after 24 hrs”; in short: as §1
# Gerbil, jird [6] = experiment: Inhibition of agonist-induced foot tapping in gerbil at 6 mpk, iv after 24 hrs; assay type: functional; conditions: Meriones; in short: as §1
# [7] = Half life in rat; assay type: ADME, organism-based; conditions: in vivo
# Gerbil, jird [8] = experiment: Inhibition of agonist-induced foot tapping in gerbil at 3 mpk, iv after 24 hrs; assay type: functional; conditions: Meriones; in short: as §1
# T1 sequence (P25103 whole entry): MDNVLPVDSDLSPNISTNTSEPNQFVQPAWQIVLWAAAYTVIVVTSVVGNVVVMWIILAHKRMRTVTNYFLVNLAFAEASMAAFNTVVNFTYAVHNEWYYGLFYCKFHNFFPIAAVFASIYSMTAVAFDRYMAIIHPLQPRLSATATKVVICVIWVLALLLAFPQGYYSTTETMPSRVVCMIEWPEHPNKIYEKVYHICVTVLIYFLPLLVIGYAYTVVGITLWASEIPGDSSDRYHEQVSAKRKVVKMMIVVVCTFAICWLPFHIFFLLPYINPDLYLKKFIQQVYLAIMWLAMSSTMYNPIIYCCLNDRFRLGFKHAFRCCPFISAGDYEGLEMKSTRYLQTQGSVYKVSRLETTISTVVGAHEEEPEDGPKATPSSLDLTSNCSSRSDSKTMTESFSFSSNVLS
SMILES,pIC50 (Substance-P receptor [1]),pIC50 (Substance-P receptor [2]),further results
CN(Cc1cc(C(F)(F)F)cc(C(F)(F)F)c1)C(=O)[C@H]1CN(C(=O)NC2CCCCC2)C[C@@H]1c1ccccc1,9.10,–,–
CN(Cc1cc(C(F)(F)F)cc(C(F)(F)F)c1)C(=O)[C@H]1CN(C(=O)C2CCNCC2)C[C@@H]1c1ccccc1,8.39,–,–
CN(Cc1cc(C(F)(F)F)cc(C(F)(F)F)c1)C(=O)[C@H]1CN(C(=O)c2cncnc2)C[C@@H]1c1ccccc1,7.62,–,–
CC(=O)N1CCC(C(=O)N2C[C@H](C(=O)N(C)Cc3cc(C(F)(F)F)cc(C(F)(F)F)c3)[C@H](c3ccccc3)C2)CC1,8.43,–,–
CC(=O)N1CCC(C(=O)N2C[C@@H](C(=O)N(C)Cc3cc(C(F)(F)F)cc(C(F)(F)F)c3)[C@H](c3ccccc3)C2)CC1,9.01,–,–
CC(C)(C)OC(=O)N1CC[C@H](c2ccccc2)[C@@H](C(=O)NCc2cc(C(F)(F)F)cc(C(F)(F)F)c2)C1,6.35,–,–
CN(Cc1cc(C(F)(F)F)cc(C(F)(F)F)c1)C(=O)[C@H]1CN(C(=O)OC(C)(C)C)C[C@@H]1c1ccccc1,7.96,–,–
CN(Cc1cc(C(F)(F)F)cc(C(F)(F)F)c1)C(=O)[C@H]1CN(C(=O)C2CCCCC2)C[C@@H]1c1ccccc1,9.17,–,–
CC(C)(C)OC(=O)N1C[C@H](C(=O)NCc2cc(C(F)(F)F)cc(C(F)(F)F)c2)[C@@H](c2ccccc2)C1,6.85,–,–
CN(Cc1cc(C(F)(F)F)cc(C(F)(F)F)c1)C(=O)[C@H]1CN(CC2CCCCC2)C[C@@H]1c1ccccc1,7.21,–,–
CN(Cc1cc(C(F)(F)F)cc(C(F)(F)F)c1)C(=O)[C@H]1CN(C(=O)N2CCCCC2)C[C@@H]1c1ccccc1,7.89,–,–
CN(Cc1cc(C(F)(F)F)cc(C(F)(F)F)c1)C(=O)[C@H]1CN(C(=O)c2ncccn2)C[C@@H]1c1ccccc1,9.08,–,–
CN(Cc1cc(C(F)(F)F)cc(C(F)(F)F)c1)C(=O)[C@H]1CN(C(=O)c2cnccn2)C[C@@H]1c1ccccc1,9.13,–,–
CN(Cc1cc(C(F)(F)F)cc(C(F)(F)F)c1)C(=O)[C@H]1CN(C(=O)c2ccncn2)C[C@@H]1c1ccccc1,8.47,–,–

# Compounds with a higher pIC50 (Substance-P receptor [1]), results first:
pIC50 (Substance-P receptor [1]),pIC50 (Substance-P receptor [2]),SMILES,further results
9.24,–,Cc1cnc(C(=O)N2C[C@H](C(=O)N(C)Cc3cc(C(F)(F)F)cc(C(F)(F)F)c3)[C@@H](c3ccccc3)C2)cn1,–
9.38,8.35,CC(=O)N1CCC(C(=O)N2C[C@H](C(=O)N(C)Cc3cc(C(F)(F)F)cc(C(F)(F)F)c3)[C@@H](c3ccccc3)C2)CC1 (stereo in doubt; 8c),"pIC50 (Cytochrome P450 2D6): 4.62; half-life [7]: 42 min; pIC50 (Cytochrome P450 3A4): 4.74; ED50 (Gerbil, jird [3]): 0.41 mg/kg; pIC50 (Cytochrome P450 2C9): 4.59; inhibition in vivo at 3 mg/kg (Gerbil, jird [8]): 29%"
9.77,7.70,CC(=O)N1CCC(C(=O)N2C[C@@H](c3nc(C(C)(C)c4cc(C(F)(F)F)cc(C(F)(F)F)c4)no3)[C@H](c3ccc(F)cc3C)C2)CC1,"inhibition in vivo at 6 mg/kg (Gerbil, jird [6]): 1%"
9.92,–,CC(=O)N1CCC(C(=O)N2C[C@H](C(=O)N(C)Cc3cc(C(F)(F)F)cc(C(F)(F)F)c3)[C@@H](c3ccccc3)C2)CC1 (stereo in doubt; 27),–
10.05,8.10,Cc1cnc(C(=O)N2C[C@H](C(=O)N(C)Cc3cc(C(F)(F)F)cc(C(F)(F)F)c3)[C@@H](c3ccc(F)cc3C)C2)cn1,"pIC50 (Cytochrome P450 2D6): 4.14; pIC50 (Cytochrome P450 3A4): 4.96; ED50 (Gerbil, jird [3]): 6 mg/kg; pIC50 (Cytochrome P450 2C9): 4.37; ED50 (Gerbil, jird [4]): 6 mg/kg"
10.15,8.55,CC(=O)N1CCC(C(=O)N2C[C@H](c3nc(C(C)(C)c4cc(C(F)(F)F)cc(C(F)(F)F)c4)no3)[C@@H](c3ccc(F)cc3C)C2)CC1,"inhibition in vivo at 2 mg/kg (Gerbil, jird [5]): 92%; inhibition in vivo at 6 mg/kg (Gerbil, jird [6]): 1%"
10.15,8.22,CC(=O)N1CCC(C(=O)N2C[C@H](c3noc(C(C)(C)c4cc(C(F)(F)F)cc(C(F)(F)F)c4)n3)[C@@H](c3ccc(F)cc3C)C2)CC1,pIC50 (Cytochrome P450 2D6): 4.20; pIC50 (Cytochrome P450 3A4): 4.00; pIC50 (Cytochrome P450 2C9): 5.05
10.30,9.29,CC(=O)N1CCC(C(=O)N2C[C@H](C(=O)N(C)C(C)(C)c3cc(C(F)(F)F)cc(C(F)(F)F)c3)[C@@H](c3ccc(F)cc3C)C2)CC1,"pIC50 (Cytochrome P450 2D6): 4.24; pIC50 (Cytochrome P450 3A4): 4.31; pIC50 (Cytochrome P450 2C9): < 4.00; inhibition in vivo at 2 mg/kg (Gerbil, jird [5]): 100%; inhibition in vivo at 6 mg/kg (Gerbil, jird [6]): 2%"
10.30,9.68,CC(=O)N1CCC(C(=O)N2C[C@H](C(=O)N(C)Cc3cc(C(F)(F)F)cc(C(F)(F)F)c3)[C@@H](c3ccc(F)cc3C)C2)CC1,"pIC50 (Cytochrome P450 2D6): 4.04; pIC50 (Cytochrome P450 3A4): 4.96; pIC50 (Cytochrome P450 2C9): 4.16; inhibition in vivo at 2 mg/kg (Gerbil, jird [5]): 100%; inhibition in vivo at 6 mg/kg (Gerbil, jird [6]): 24%"
10.52,9.77,CC(=O)N1CCC(C(=O)N2C[C@@H](c3noc(C(C)(C)c4cc(C(F)(F)F)cc(C(F)(F)F)c4)n3)[C@H](c3ccc(F)cc3C)C2)CC1,"inhibition in vivo at 6 mg/kg (Gerbil, jird [6]): 60%"
